Data taken from PMC11303814 (Nature Communications, 2024).
Residue numbers refer to the chain shown, from its start. “Also recorded” adds a separate entry of the source.

Legend:
Type in all cases: cell-based
[1] = target: T1, rP2X7 triple mutant (R125A/Q143A/I214A) (Rattus norvegicus, UniProt Q64663, I214A/Q143A/R125A); test: TEVC efficacy experiments, triple mutant rP2X7 in oocytes; conditions: identical concentrations
T1 sequence (Q64663 1-595 R125A/Q143A/I214A): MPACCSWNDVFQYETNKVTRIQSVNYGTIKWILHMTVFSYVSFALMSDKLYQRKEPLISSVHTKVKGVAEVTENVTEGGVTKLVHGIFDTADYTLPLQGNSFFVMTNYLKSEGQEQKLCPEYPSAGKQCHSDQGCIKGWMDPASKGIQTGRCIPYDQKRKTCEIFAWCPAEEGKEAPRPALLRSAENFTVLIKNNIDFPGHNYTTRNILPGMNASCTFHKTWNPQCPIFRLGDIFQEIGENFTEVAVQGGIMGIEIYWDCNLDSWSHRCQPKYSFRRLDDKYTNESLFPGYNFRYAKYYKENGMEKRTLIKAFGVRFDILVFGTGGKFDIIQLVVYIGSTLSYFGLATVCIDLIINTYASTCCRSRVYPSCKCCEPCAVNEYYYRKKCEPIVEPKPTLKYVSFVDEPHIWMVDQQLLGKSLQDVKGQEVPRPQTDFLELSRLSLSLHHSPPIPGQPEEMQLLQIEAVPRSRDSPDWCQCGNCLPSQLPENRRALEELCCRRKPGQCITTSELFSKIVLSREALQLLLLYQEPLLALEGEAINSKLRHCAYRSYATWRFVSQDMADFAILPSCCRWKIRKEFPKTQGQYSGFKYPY
Summary of the method: (§1)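 Oocytes expressing rP2X7 (~20 h after mRNA injection), TEVC in pH 7.4 HEPES/flufenamic acid buffer. Each oocyte first received 100 µM ATP as the normalization reference, then sequentially 50 µM ATP, 50 µM BzATP, 100 µM ATP and 100 µM BzATP, with buffer washout to baseline between applications. Normalized currents are from triplicates per concentration per construct; mean ± SD.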

rP2X7-R125A/Q143A = target: T2, rP2X7-R125A/Q143A (Rattus norvegicus, UniProt Q64663, Q143A/R125A); test: TEVC dose response; conditions: read-out: EC50 (apparent affinity), mean ± SD, triplicate
T2 sequence (Q64663 1-595 R125A/Q143A): T1 sequence (Q64663 1-595 R125A/Q143A/I214A) with A214I
Summary of the method: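 TEVC was run on Xenopus oocytes ~20 h after injection of wild-type or mutant rP2X7 mRNA, in pH 7.4 HEPES buffer with 0.1 mM flufenamic acid. Receptors were facilitated at 100 µM before recording. Dilution series: ATP 1.5 mM–2 µM (7 points), BzATP 300–0.14 µM (8 points). Responses were normalized to the largest concentration, fitted by nonlinear regression for EC50, and averaged across triplicates (mean ± SD).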

rP2X7-R125A/Q143A/I214A = target: T3, rP2X7-R125A/Q143A/I214A (Rattus norvegicus, UniProt Q64663, I214A/Q143A/R125A); test: TEVC dose response; conditions: read-out: EC50 (apparent affinity), mean ± SD, triplicate
T3 sequence (Q64663 1-595 R125A/Q143A/I214A): T1 sequence (Q64663 1-595 R125A/Q143A/I214A)

wild-type rP2X7 = target: T4, wild-type rP2X7 (Rattus norvegicus, UniProt Q64663); test: TEVC efficacy experiments, wild-type rP2X7 in oocytes; conditions: WT rP2X7, identical concentrations of ATP and BzATP
T4 sequence (Q64663 1-595): T1 sequence (Q64663 1-595 R125A/Q143A/I214A) with A125R, A143Q, A214I
Summary of the method: as §1

For `Nc1ncnc2c1ncn2[C@@H]1O[C@H](COP(=O)(O)OP(=O)(O)OP(=O)(O)O)[C@@H](O)[C@H]1O` [ATP], which “efficacy (agonist character, current amplitude)” value (“efficacy” below) [1] is on record?
Its value is “equivalent agonists in terms of efficacy; also recorded: equal current amplitudes”.

What about the EC50 (rP2X7-R125A/Q143A) of the same compound?
Its EC50 is 114 ± 30 µM.

What about the EC50 (rP2X7-R125A/Q143A/I214A) of the same compound?
Its EC50 is 203 ± 12 µM.

What about the “efficacy” value (wild-type rP2X7) of the same compound?
The value was “partial agonist”.

Which “efficacy” value [1] does the source give for BzATP here?
Its value is “equivalent agonists in terms of efficacy; also recorded: equal current amplitudes”.

What about the EC50 (rP2X7-R125A/Q143A) of the same compound?
Its EC50 is 18 ± 4 µM.

And the EC50 (rP2X7-R125A/Q143A/I214A)?
Its EC50 is 198 ± 60 µM.

And the “efficacy” value (wild-type rP2X7)?
The value was “full agonist; also recorded: greater inward current than ATP”.
